One test concerns CCRF-CEM. The test is described as follows: Antiproliferative activity against human CCRF-CEM cells assessed as cell viability measured after 4 days by MTT assay. It counts as functional, cell-based. As to conditions: 96 h. The procedure, abridged:
(§1)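 Leukemia/lymphoma cells (RPMI 1640, 10% FCS) resuspended at 1 × 10⁵ cells/mL with serial drug dilutions and read by MTT after 96 h at 37 °C. Solid-tumor cells (own media, 10% FCS) were seeded at 5 × 10⁴ cells/mL, allowed 16 h to adhere, then dosed and read by MTT 4 days later. IC50 was derived by linear regression of growth as % of untreated controls.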

The next test concerns CCRF-SB. The test is described as follows: Antiproliferative activity against human CCRF-SB cells assessed as cell viability measured after 4 days by MTT assay. It counts as functional, cell-based. The settings on record: 96 h. In outline: as §1
A further test has as its system MT4. The test is described as follows: Antiproliferative activity against human MT-4 cells assessed as cell viability measured after 4 days by MTT assay. It counts as functional, cell-based. As to conditions: MT4, 96 h. In outline: as §1
For the next test, the system named is HT-29. Description: Antiproliferative activity against human HT-29 cells assessed as cell viability measured after 4 days by MTT assay. As to conditions: HT-29, 96 h. The format is functional, cell-based. The procedure, abridged: as §1
The subject of a further test is MCF7. The test is described as follows: Antiproliferative activity against human MCF7 cells assessed as cell viability measured after 4 days by MTT assay. It counts as functional, cell-based. As to conditions: MCF7, 96 h. In outline: as §1
The subject of a further test is HeLa. The test is described as follows: Antiproliferative activity against human HeLa cells assessed as cell viability measured after 4 days by MTT assay. The settings on record: 96 h. The format is functional, cell-based. The procedure, abridged:
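Solid-tumor cells (own media, 10% FCS) were seeded at 5 × 10⁴ cells/mL, allowed 16 h to adhere, then dosed and read by MTT 4 days later. IC50 was derived by linear regression of growth as % of untreated controls.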

The test system of another test is ACHN. The test is described as follows: Antiproliferative activity against human ACHN cells assessed as cell viability measured after 4 days by MTT assay. It counts as functional, cell-based. As to conditions: 96 h. In outline: as §1
A further test has as its system SK-MEL-28. Description: Antiproliferative activity against human SKMEL-28 cells assessed as cell viability measured after 4 days by MTT assay. It counts as functional, cell-based. The settings on record: SK-MEL-28, 96 h. The procedure, abridged: as §1
The next test has as its system G-361. Description: Antiproliferative activity against human G-361 cells assessed as cell viability measured after 4 days by MTT assay. As to conditions: G-361, 96 h. It counts as functional, cell-based. In outline:
as §1

Test [1] concerns Calf thymus DNA. The test is described as follows: Binding affinity to calf thymus DNA assessed as lamda max by UV-vis spectroscopy. It counts as nucleic-acid assay. The settings on record: Bos taurus. The procedure, abridged: (§2)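 ctDNA held at 0.2 mM in phosphate buffer pH 7 and titrated with drug from […]. UV-vis spectra recorded in a 1 cm quartz cuvette. Binding constant was taken by the mole-ratio method from optical density changes at 260 nm, using a double reciprocal plot.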

For test [2], the system named is Calf thymus DNA. The test is described as follows: Binding affinity to calf thymus DNA assessed as isosbestic point by UV-vis spectroscopy. The format is nucleic-acid assay. The settings on record: Bos taurus. In outline: as §2
Test [3] relates to Calf thymus DNA. Description: Binding affinity to calf thymus DNA assessed as red shift by UV-vis spectroscopy. The arrangement: unit not given here. The settings on record: Bos taurus. The format is nucleic-acid assay. In outline:
as §2

Test [4] relates to Calf thymus DNA. Description: Binding affinity to calf thymus DNA assessed as hypochromism by UV-vis spectroscopy. As to conditions: Bos taurus.
In test [5] the test system is DNA. The test is described as follows: Binding affinity at Escherichia coli pBR322 DNA assessed as unwinding of supercoiled DNA at 10 uM incubated for 10 mins in presence of human topoisomerase 1 by agarose gel based electrophoresis. It counts as nucleic-acid assay. The procedure, abridged:
(§3)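 Intercalation assay with relaxed pBR322 (300 ng) and 2 units human Topo I in 50 mM Tris-HCl pH 7.5, 2.5 mM MgCl₂, 0.5 mM DTT and 50 µg/mL BSA, run 10 min at 37 °C. Stopped by phenol/chloroform/isoamyl alcohol extraction. Products run on 1.2% agarose in TAE, 2 V/cm for 15 h, then EtBr-stained. EtBr served as control; three independent experiments.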

For test [6], the system named is DNA. Description: Binding affinity at Escherichia coli pBR322 DNA assessed as unwinding of supercoiled DNA at 0.1 uM incubated for 10 mins in presence of human topoisomerase 1 by agarose gel based electrophoresis. The format is nucleic-acid assay. The procedure, abridged: as §3
Test [7] has as its target DNA topoisomerase 2-alpha (Homo sapiens) (UniProt P11388). Description: Inhibition of human topoisomerase 2alpha mediated pBR322 DNA relaxation at 1 uM by agarose gel electrophoresis relative to control.
The target is the same in test [8]. Description: Inhibition of human topoisomerase 2alpha mediated pBR322 DNA relaxation at 2 uM by agarose gel electrophoresis relative to control.
Test [9] shares this target. The test is described as follows: Poison activity at human topo2alpha assessed as induction of accumulation of topo-2/DNA cleavage complex formation at 1 to 5 uM using […] plasmid incubated for 10 mins by agarose gel electrophoresis. As to conditions: dose 1-5 µM. In outline:
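Supercoiled pBR322 incubated with purified Topo IIα and drug for 10 min at 30 °C. Stopped with 0.35% SDS plus 0.3 mg/mL proteinase K (final), then 1 h at 56 °C. Products run on 1.2% agarose gels containing EtBr. Linear DNA quantified by gel densitometry; averages of three independent experiments.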

pIC50: −log10 of the molar value. Calls of active or inactive are those of the source. The calls are words filed in the database; no cut-off is given here. Starred links: 1 amine or outer side, 2 acyl side, 3 side chain; linkers in the order of their positions; H or OH if unused. Positions of bridges follow the written chain, without caps; N, C: chain ends. Non-standard residues stand in square brackets, D forms with d. Residues, ends and D or L forms follow the SMILES beside them. Chains are numbered I, II in the order given. Actinocin(1to9) = Cc1c2oc3c(C)ccc(C(=O)[*:2])c3nc-2c(C(=O)[*:1])c(N)c1=O; NMeV = CN[C@H](C(=O)O)C(C)C; Sar = CNCC(=O)O

DNA topoisomerase 2-alpha (Homo sapiens), sequence (P11388 whole entry): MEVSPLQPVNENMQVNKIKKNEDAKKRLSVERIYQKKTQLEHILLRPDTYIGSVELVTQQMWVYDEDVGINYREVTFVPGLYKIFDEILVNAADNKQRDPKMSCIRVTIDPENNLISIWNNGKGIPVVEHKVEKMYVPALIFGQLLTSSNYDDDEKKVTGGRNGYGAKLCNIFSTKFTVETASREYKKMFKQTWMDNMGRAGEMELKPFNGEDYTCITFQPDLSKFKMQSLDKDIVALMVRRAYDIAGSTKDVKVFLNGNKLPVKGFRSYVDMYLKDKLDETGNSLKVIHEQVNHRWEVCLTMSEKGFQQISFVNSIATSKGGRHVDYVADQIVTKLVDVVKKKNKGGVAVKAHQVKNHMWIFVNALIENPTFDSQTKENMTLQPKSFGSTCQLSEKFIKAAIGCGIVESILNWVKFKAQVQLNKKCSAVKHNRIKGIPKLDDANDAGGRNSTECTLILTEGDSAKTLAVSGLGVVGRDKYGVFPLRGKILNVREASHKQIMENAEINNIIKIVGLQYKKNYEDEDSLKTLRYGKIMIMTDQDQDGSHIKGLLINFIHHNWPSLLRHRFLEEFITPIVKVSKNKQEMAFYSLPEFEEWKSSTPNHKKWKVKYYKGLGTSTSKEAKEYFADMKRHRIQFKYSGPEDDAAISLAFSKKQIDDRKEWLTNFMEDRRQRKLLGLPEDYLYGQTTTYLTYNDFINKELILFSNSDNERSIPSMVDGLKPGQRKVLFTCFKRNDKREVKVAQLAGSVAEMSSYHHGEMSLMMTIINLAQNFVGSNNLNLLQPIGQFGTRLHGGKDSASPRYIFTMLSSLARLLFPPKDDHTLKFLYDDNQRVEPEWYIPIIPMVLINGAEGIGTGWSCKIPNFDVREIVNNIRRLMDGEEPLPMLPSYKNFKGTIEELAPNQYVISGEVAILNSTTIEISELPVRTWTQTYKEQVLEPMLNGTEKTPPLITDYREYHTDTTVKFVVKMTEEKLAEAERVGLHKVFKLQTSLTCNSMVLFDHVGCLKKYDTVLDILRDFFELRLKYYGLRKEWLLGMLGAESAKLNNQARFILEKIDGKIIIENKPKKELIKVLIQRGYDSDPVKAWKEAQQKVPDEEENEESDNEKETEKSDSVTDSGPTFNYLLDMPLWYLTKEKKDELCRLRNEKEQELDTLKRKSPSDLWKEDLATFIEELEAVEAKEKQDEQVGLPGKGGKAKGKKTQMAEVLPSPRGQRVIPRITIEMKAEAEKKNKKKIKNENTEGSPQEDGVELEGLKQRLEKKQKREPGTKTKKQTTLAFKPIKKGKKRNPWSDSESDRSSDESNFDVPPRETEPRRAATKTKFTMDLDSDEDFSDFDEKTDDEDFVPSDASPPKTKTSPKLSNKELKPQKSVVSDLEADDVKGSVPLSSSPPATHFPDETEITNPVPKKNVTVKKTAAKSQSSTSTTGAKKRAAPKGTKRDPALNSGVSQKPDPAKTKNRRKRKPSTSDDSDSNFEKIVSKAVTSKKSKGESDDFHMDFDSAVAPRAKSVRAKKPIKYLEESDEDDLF

Take `N[C@@H](CCCCNC(=O)c1ccc2nc3c4ncccc4c(=O)cc-3oc2c1)C(=O)O`: the pIC50 with CCRF-CEM is 6.82; with CCRF-SB, 6.80; in the test with MT4, 6.70; in the test with HT-29 it was 7.00; in the test with MCF7 it was 6.92; in the test on HeLa it was 7.00. Also, the pIC50 in the test on ACHN is 7.15; in the test on SK-MEL-28, 7.10; in the test with G-361, 7.05. The Activity with Calf thymus DNA [1] was 459; in the test on Calf thymus DNA [2], 320 nm; in the test on Calf thymus DNA [3] it was 461; in the test with Calf thymus DNA [4], 17%.
On to `O=c1cc2oc3ccccc3nc-2c2cccnc12`, for which the pIC50 in the test on MCF7 is 6.64.
For the compound `NCCCC[C@H](NC(=O)c1ccc2oc3cc(=O)c4ncccc4c-3nc2c1)C(=O)O`, the pIC50 in the test with CCRF-CEM was 7.00; in the test with CCRF-SB it was 6.92; in the test with MT4, 7.05; in the test with HT-29 it was 7.10; with MCF7, 7.00; in the test with HeLa, 7.10. The negative logarithm of the IC50 (pIC50) in the test on ACHN is 7.00; in the test with SK-MEL-28 it was 6.92; in the test on G-361 it was 7.22. In addition, the Activity was found to be 437 in the test with Calf thymus DNA [1], 343 nm in the test on Calf thymus DNA [2], 440 in the test with Calf thymus DNA [3] and 30% in the test on Calf thymus DNA [4]. For the same compound, the result in the test with DNA [5] was Active.
Turning to `N[C@@H](CCCCNC(=O)c1ccc2oc3cc(=O)c4cccnc4c-3nc2c1)C(=O)O`, the pIC50 was 6.82 in the test with CCRF-CEM; 7.00 in the test on CCRF-SB; 6.82 in the test with MT4; 6.92 in the test on HT-29; 6.92 in the test on MCF7; 6.82 in the test with HeLa. For the same compound, the pIC50 in the test on ACHN was 7.00; with SK-MEL-28, 7.00; in the test with G-361 it was 7.52. The Activity in the test with Calf thymus DNA [1] turned out to be 441; in the test with Calf thymus DNA [2] it was 275 nm; in the test on Calf thymus DNA [3] it was 446; with Calf thymus DNA [4], 17%.
With `N[C@@H](CCCCNC(=O)c1ccc2oc3cc(=O)c4ncccc4c-3nc2c1)C(=O)O`, the negative logarithm of the IC50 (pIC50) was 7.40 in the test on CCRF-CEM; 7.10 in the test on CCRF-SB; 7.05 in the test with MT4; 7.70 with HT-29; 7.22 with MCF7; 7.30 with HeLa. Moreover, the pIC50 was 7.30 in the test on ACHN, 7.40 in the test on SK-MEL-28 and 7.70 in the test with G-361. Further, the Activity was determined as 436 in the test on Calf thymus DNA [1], 310 nm in the test on Calf thymus DNA [2], 440 in the test with Calf thymus DNA [3] and 39% in the test with Calf thymus DNA [4]. The result with DNA [5] was Active.
For the compound `NCCCC[C@H](NC(=O)c1ccc2nc3c4cccnc4c(=O)cc-3oc2c1)C(=O)O`, the pIC50 with CCRF-CEM was 7.70; in the test with CCRF-SB, 7.70; with MT4 it was 8.00; in the test on HT-29, 8.52; in the test with MCF7 it was 8.15; with HeLa, 8.30. Further, the pIC50 in the test with ACHN is 8.10; in the test with SK-MEL-28 it was 8.70; with G-361, 9.00. The Activity with Calf thymus DNA [1] came out at 443; in the test on Calf thymus DNA [2], 395 nm; with Calf thymus DNA [3], 447; with Calf thymus DNA [4], 28. The outcome (in the test on DNA [5]; in the test on DNA [6]; in test [9]) was Active. In addition, the results for the inhibition in test [7] and in test [8] were 50% and 100%, respectively.
For `Cc1c2oc3c(C)ccc(C(=O)N[C@@H]4C(=O)N[C@H](C(C)C)C(=O)N5CCC[C@H]5C(=O)N(C)CC(=O)N(C)[C@@H](C(C)C)C(=O)O[C@@H]4C)c3nc-2c(C(=O)N[C@@H]2C(=O)N[C@H](C(C)C)C(=O)N3CCC[C@H]3C(=O)N(C)CC(=O)N(C)[C@@H](C(C)C)C(=O)O[C@@H]2C)c(N)c1=O` [DACTINOMYCIN] (I: T[dV]P[Sar][NMeV] / II: T[dV]P[Sar][NMeV]; ester I:1-I:C, II:1-II:C; linker I:N-II:N via Actinocin(1to9)), in the test with G-361, the pIC50 is 8.22.
On to `O=c1cc2oc3ccccc3nc-2c2ncccc12`, for which the pIC50 is 7.05 in the test on CCRF-CEM; 6.82 with CCRF-SB; 6.74 in the test on MT4; 6.42 in the test on HT-29; 6.43 in the test with MCF7; 6.82 in the test on HeLa. Also, the pIC50 is 6.64 with ACHN, 6.40 with SK-MEL-28 and 6.35 in the test on G-361.
`COc1cccc2c1C(=O)c1c(O)c3c(c(O)c1C2=O)C[C@@](O)(C(=O)CO)C[C@@H]3O[C@H]1C[C@H](N)[C@H](O)[C@H](C)O1` [DOXORUBICIN]: the pIC50 in the test with CCRF-CEM was 7.70.
For the compound `NCCCC[C@H](NC(=O)c1ccc2oc3cc(=O)c4cccnc4c-3nc2c1)C(=O)O`, the pIC50 was 6.80 in the test on CCRF-CEM; 6.80 in the test on CCRF-SB; 6.70 in the test with MT4; 6.70 in the test on HT-29; 7.00 in the test on MCF7; 7.00 in the test on HeLa. Further, the pIC50 in the test on ACHN is 7.10; in the test with SK-MEL-28 it was 6.68; in the test on G-361, 7.30. The Activity is 445 in the test with Calf thymus DNA [1], 280 nm in the test on Calf thymus DNA [2], 447 with Calf thymus DNA [3] and 19% in the test with Calf thymus DNA [4].
On to `NCCCC[C@H](NC(=O)c1ccc2nc3c4ncccc4c(=O)cc-3oc2c1)C(=O)O`, for which the pIC50 in the test with CCRF-CEM was 7.77; in the test with CCRF-SB it was 7.10; in the test with MT4, 6.70; in the test with HT-29, 7.00; in the test on MCF7, 7.30; with HeLa it was 7.30. For the same compound, the results for the negative logarithm of the IC50 (pIC50) with ACHN, with SK-MEL-28 and in the test with G-361 were 7.22, 7.22 and 7.30, respectively. Further, the Activity was found to be 451 in the test with Calf thymus DNA [1], 297 nm with Calf thymus DNA [2], 455 with Calf thymus DNA [3] and 26% with Calf thymus DNA [4].
`COc1cc([C@@H]2c3cc4c(cc3[C@@H](O[C@@H]3O[C@@H]5CO[C@@H](C)O[C@H]5[C@H](O)[C@H]3O)[C@H]3COC(=O)[C@H]23)OCO4)cc(OC)c1O` [ETOPOSIDE]: the pIC50 in the test on HeLa is 5.52; with SK-MEL-28, 5.96; in the test on G-361, 5.64.
